Screens from PubChem.
PRMT1 FP inh: PRMT1 (human) inhibition, primary screen; hit rate 1.3% among 370,000; inhibition, % at 2.79 µM; recombinant PRMT1, activity-based probe fluorescence polarization;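 active means inhibition above about 21% made by adding two undisclosed values, limit read from the data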
GSTO1 counter: GSTO1 inhibition, counter-screen for RBBP9 inhibitors; P78417; recombinant GSTO1, activity-based probe fluorescence polarization; inhibition, % at 5.96 µM; hit rate 1.1% among 300,000;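 active means inhibition above the campaign mean inhibition plus 3 SD, cut at about 35% in these data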
CTSL1 counter: cathepsin L1 inhibition, PFM18AAP counter-screen; recombinant F. hepatica cathepsin L1, Z-Leu-Arg-MCA fluorescence; inhibition, % at 5.96 µM; hit rate 0.49% among 300,000;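 active means inhibition above the mean of all tested compounds plus 3 SD, set per screening campaign, cut at about 17% in these data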
PAD4 FP inh: PAD4 (human) enzyme inhibition | recombinant PAD4, RCA probe fluorescence polarization | Q9UM07 | hit rate 0.41% among 330,000 | inhibition, % at 6.36 µM;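 active means percent inhibition above a cutoff equal to the mean of all tested compounds plus 3 SD, cut at about 15% in these data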
Target sequence (Q9UM07 whole entry, looked up): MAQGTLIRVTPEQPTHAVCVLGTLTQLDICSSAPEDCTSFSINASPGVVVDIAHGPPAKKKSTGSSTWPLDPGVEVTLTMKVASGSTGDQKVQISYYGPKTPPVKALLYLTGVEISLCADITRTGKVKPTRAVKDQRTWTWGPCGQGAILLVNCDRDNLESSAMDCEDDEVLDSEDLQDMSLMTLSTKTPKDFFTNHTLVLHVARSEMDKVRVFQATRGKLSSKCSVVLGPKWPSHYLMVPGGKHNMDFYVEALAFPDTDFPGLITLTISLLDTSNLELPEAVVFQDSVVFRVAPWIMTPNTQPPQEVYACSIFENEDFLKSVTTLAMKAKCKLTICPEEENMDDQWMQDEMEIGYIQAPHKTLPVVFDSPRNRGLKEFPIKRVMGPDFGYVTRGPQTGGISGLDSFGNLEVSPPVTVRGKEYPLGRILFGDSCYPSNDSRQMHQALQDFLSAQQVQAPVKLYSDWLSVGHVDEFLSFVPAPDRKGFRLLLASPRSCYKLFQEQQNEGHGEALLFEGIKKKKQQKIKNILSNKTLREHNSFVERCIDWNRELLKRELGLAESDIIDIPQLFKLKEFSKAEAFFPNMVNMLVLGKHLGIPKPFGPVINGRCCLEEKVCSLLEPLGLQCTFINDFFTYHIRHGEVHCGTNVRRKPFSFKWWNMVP
TDP2 inh: blocks human TDP2 phosphodiesterase activity. recombinant TDP2, T5PNP hydrolysis, p-nitrophenol absorbance 415 nm. inhibition, % at 12.8 µM. hit rate 0.34% among 370,000. AID 720702. O95551;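 active means inhibition above the mean of all tested compounds plus 3 SD, set per campaign, cut at about 25% in these data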
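Read-out basis: percent inhibition. System: recombinant human TDP2. Buffer or medium: Mg2+-containing Tris-HCl buffer, pH 7.5. Repeats: single replicate. Timing: reaction 2 h, 37 °C. Benchmarks: high control without enzyme, low control DMSO plus TDP2. Probe or stimulus: 5 mM T5PNP. Doses: 12.8 µM only. Measured by: epi absorbance of p-nitrophenol freed from T5PNP by hydrolysis.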
PRMT1 confirm: confirmation of human PRMT1 inhibitors | shares compounds with PRMT1 FP inh | recombinant His-PRMT1, activity-based probe fluorescence polarization | inhibition, % at 2.79 µM | hit rate 42% among 3,300 | AID 687036;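 active means mean inhibition across replicates above the hit cutoff derived for the earlier primary screen, cut at about 22% in these data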
Hits are given with their value; - = inactive; . = no result given. Only some compounds are listed: those with a hit (about 2.5% of all), similar ones and a draw of the others.

SMILES	PRMT1 FP inh	GSTO1 counter	CTSL1 counter	PAD4 FP inh	TDP2 inh	PRMT1 confirm
COc1ccc(S[C@]2(C(=O)NCC(C)C)CC(=O)N[C@@H]2c2ccc(OC)cc2)cc1	-	.	.	.	-	.
S=c1[nH]nc(-c2cc(-c3ccccc3)n[nH]2)n1/N=C/c1cccs1	27.7	-	-	-	-	30.9
CCC12OC(=N)C(C#N)(C1C)C(C#N)(C#N)C(c1ccccc1)O2 (centres undefined)	28	-	-	-	-	30
CC1(C)Cc2c(C#N)c(N)sc(=S)c2CS1	31	-	-	-	-	41
O=C1c2ccccc2C(=O)c2c(O)c(O)cc(O)c21	27	.	.	96	-	-
CC(C)(C)OC(=O)NCc1cc(F)ccc1/C=C/S(=O)(=O)NCc1ccccc1	-	.	.	.	-	.
COc1ccc(C(=O)Cn2c(NCCCO)nc3ccccc32)cc1OC	48	-	-	-	-	-
COc1ccc(CN2CN3Cc4cc(OC)ccc4C3CS2(=O)=O)cc1 (centres undefined)	-	.	.	.	-	.
O=C1C(=Cc2ccco2)CCC1=Cc1ccco1	53	.	.	.	-	50
O=C(NCc1ccc(Cl)cc1)c1ccc(Cn2cc(C(F)(F)F)ccc2=O)cc1	72	-	-	-	-	64
CC(/C=N/n1c(-c2ccc(C)cc2)n[nH]c1=S)=C\c1ccco1	-	-	-	-	-	.
COC(=O)CSc1n[nH]c(=S)s1	-	-	-	-	-	.
O=[N+]([O-])c1cnc(Sc2ccncn2)c([N+](=O)[O-])c1	71	.	.	.	-	90
COC(=O)[C@]12C[C@H](CC(=O)N3CCN(C(=O)C4CC4)CC3)C(=O)N(Cc3ccco3)C1=C[C@H](C1CCCC1)O[C@@H]2C	-	.	.	.	-	.
Cc1ccc(SC(CC(=O)c2ccc(C)cc2)C(=O)O)cc1 (centres undefined)	59	-	-	-	-	69
O=C1NC2c3c(I)sc(I)c3C(=O)C2O1 (centres undefined)	47	.	.	.	-	-
O=c1c(-c2cccs2)nc2ccccc2n1C(c1ccccn1)c1nc2ccccc2[nH]1 (centres undefined)	-	.	.	.	-	.
Cc1ccc(/C=C/C(=O)OCC(=O)NCCc2ccc(S(N)(=O)=O)cc2)o1	-	.	.	-	-	.
COc1ccc(C(=O)/C=C/C(=O)N(CC(=O)NC2CCCCC2)Cc2cccs2)c(O)c1	38	-	-	-	-	65
Cc1ccc(CN2CCCCC(NC(=O)c3ccc(F)cc3)C2=O)cc1 (centres undefined)	-	.	.	.	-	.
C=CCSC1=C(C#N)C(c2ccc(OCC)cc2)CC(=O)N1 (centres undefined)	29	-	-	-	-	-
CCN(C(=O)COC(=O)/C=C/c1ccco1)c1c(N)n(Cc2ccccc2)c(=O)[nH]c1=O	30	.	.	-	-	-
O=C1c2cccc3c(N4CCCCC4)ccc(c23)C(=O)N1CCO	40	-	-	-	-	-
CCOc1ccc(S(=O)(=O)Nc2ncn[nH]2)cc1	-	-	-	-	-	.
CCCCCc1cccc2[nH]cc(-c3ccccc3)c12	-	.	.	.	-	.
SMILES	PRMT1 FP inh	GSTO1 counter	CTSL1 counter	PAD4 FP inh	TDP2 inh	PRMT1 confirm
CC(=O)OCCn1c(C)[n+](CCOC(C)=O)c2cc(Cl)c(Cl)cc21	-	-	-	-	-	.
Cn1c(=O)[nH]c(=O)c2c1nc(SCC(=O)O)n2CCc1ccccc1	26	-	-	-	-	-
COc1ccc(S(=O)(=O)N(C(=O)C(C)C)c2ccc3oc(=O)sc3c2)cc1	68.2	-	-	-	-	38.6
COc1ccccc1N1CCN(C(=O)c2cc3c(C)nn(-c4ccccc4)c3s2)CC1	-	.	.	.	-	.
C[C@H]1COc2cc(Br)ccc2S(=O)(=O)N1Cc1cn(Cc2ccc(Br)cc2)nn1	-	.	.	.	-	.
CCC(=O)/C=C1/Sc2ccccc2N1CC	29	-	-	-	-	27
O=S1(=O)C=CCN1Cc1cn(Cc2ccccc2)nn1	-	.	.	.	-	.
COC(=O)Cc1nnn2c1[C@H](C)[C@@H](OC)c1cccc(Cl)c1-2	-	.	.	.	-	.
COc1cccc(C2C(C(=O)c3ccc(C)o3)=C(O)C(=O)N2c2cc(C)on2)c1 (centres undefined)	-	-	-	-	-	.
O=C(O)CC(Sc1n[nH]c(=S)s1)C(=O)O (centres undefined)	27	-	-	-	-	-
NC(=O)CN1C(=O)C(O)(CC(=O)/C=C\C=C\c2ccccc2)c2ccccc21 (centres undefined)	-	-	-	-	-	.
CCOc1ccc(/C=N/n2c(-c3n[nH]c4c3CCC4)n[nH]c2=S)cc1	-	.	.	.	-	.
COc1cccc(CN(C)C(=O)c2ccc(S(=O)(=O)Nc3ccccc3F)cc2)c1OC	-	.	.	.	-	.
Cc1ccc(/C=C/C(=O)NCc2ccc(S(N)(=O)=O)cc2)o1	42	.	.	.	-	81
COc1ccc(S[C@]2(C(=O)N(C)C)CC(=O)N(S(=O)(=O)c3ccc(F)cc3)[C@@H]2c2ccc(OC)cc2)cc1	26	.	.	.	-	27
CC(C)C[C@H](NC(=O)C1(c2ccccc2)CCN(C(=O)[C@H]2CSCN2C(=O)OC(C)(C)C)CC1)C(=O)O	-	-	-	-	-	.
CC(=O)c1ccc(NC(=O)C(C)OC(=O)/C=C/c2ccco2)cc1 (centres undefined)	31	.	.	-	-	-
c1ccc(-c2c[nH]c3cccc(-c4cc5ccccc5o4)c23)cc1	-	.	.	.	-	.
CCc1ccc(CCNC(=O)OC2CC3CC2[C@H]2CCCCN2C3)cc1 (some centres undefined)	-	.	.	.	-	.
CCOC(=O)c1sc(NNC(=O)c2ccc(C)cc2)nc1C	-	-	-	-	-	.
Oc1ccccc1OCc1nc2ccccc2s1	28	-	-	-	-	-
CCOC(=O)N(C)S(=O)(=O)c1ccccc1[N+](=O)[O-]	-	-	-	-	-	.
O=C1ON=C(c2ccccc2)/C1=C\c1ccco1	-	-	-	-	-	.
c1nc(SSc2ncnc3nc[nH]c23)c2[nH]cnc2n1	48	.	.	.	-	96
Nc1ccccc1SC(CC(=O)c1ccccc1)c1ccc([N+](=O)[O-])cc1 (centres undefined)	83	.	.	.	-	61
Cc1cccc(/C=N/n2c(-c3cc(-c4ccccc4)n[nH]3)n[nH]c2=S)c1	-	-	-	-	-	.
COc1cc(CN2CCCC(C(=O)c3ccc4c5c(cccc35)CC4)C2)cc(OC)c1O (centres undefined)	28	-	-	-	-	-
CCOC(=O)N1C(=O)C[C@](Sc2ccc(OC)cc2)(C(=O)N2CCOCC2)[C@H]1c1ccc(OC)cc1	47	.	.	.	-	43
Cc1ccc(Cn2cc(CN3[C@@H](Cc4ccccc4)COc4cc(Br)ccc4S3(=O)=O)nn2)cc1	-	.	.	.	-	.
